Compound activity: PubChem BioAssay, several laboratories
PAFAH2 inh = PAFAH2 enzyme inhibitors, primary screen, biochemical, fluorescence polarization, human | Platelet-activating factor acetylhydrolase 2, cytoplasmic (Homo sapiens), Q99487 | recombinant PAFAH2, FP-rhodamine activity probe | inhibition, % at 3.39 µM | 340,000 tested, 0.99% active | AID 492956, 2010;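 active means inhibition above the mean over all tested compounds plus 3 SD, cut at about 30% in these data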;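 further: inhibitors block probe labeling of enzyme so polarization drops; 0% = enzyme with DMSO and 100% = wells lacking PAFAH2 protein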
PAFAH1B2 FP inh = PAFAH1B2 enzyme inhibitors, primary screen, biochemical, fluorescence polarization, human | 340,000 tested, 1.2% active | inhibition, % at 3.39 µM | Platelet-activating factor acetylhydrolase IB subunit alpha2 (Homo sapiens), P68402 | recombinant PAFAH1B2, FP-rhodamine activity probe;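 active means inhibition above the mean of all tested compounds plus 3 SD, cut at about 24% in these data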;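 further: 0% = enzyme with DMSO and 100% = wells lacking PAFAH1B2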
Target sequence (P68402 whole entry, looked up): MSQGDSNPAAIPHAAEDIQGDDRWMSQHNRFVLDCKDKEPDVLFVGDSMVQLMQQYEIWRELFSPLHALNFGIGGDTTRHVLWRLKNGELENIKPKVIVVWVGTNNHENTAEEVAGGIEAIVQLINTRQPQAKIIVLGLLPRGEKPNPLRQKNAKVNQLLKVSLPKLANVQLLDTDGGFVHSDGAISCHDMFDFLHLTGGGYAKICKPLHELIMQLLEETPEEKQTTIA
Apaf1 inhib = inhibitors of human Apaf-1 apoptosome, primary screen, biochemical, DEVD-Rh110 fluorescence, uHTS; Apoptotic protease-activating factor 1 (Homo sapiens), O14727; reconstituted apoptosome caspase-3 activity; inhibition, % at 20 µM; 330,000 tested, 0.71% active; AID 489030, 2010; active means inhibition of at least 40% at 20 µM;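 further: plate controls were DMSO wells for no effect and DEVD-CHO caspase inhibitor wells for full effect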
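Assay system: Apoptosome proteins | Medium: pH 7.5 Hepes buffer with CHAPS, BSA, DTT | Also added: Cytochrome c and DEVD-Rh110 substrate | Times: 30 min plus 50 min, RT | Detection: Rhodamine 110 fluorescence at Ex 480/Em 540 nm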
pPAFAH FP inh = pPAFAH enzyme inhibitors, primary screen, biochemical, fluorescence polarization, human; AID 463082, 2010; 330,000 tested, 1.5% active; inhibition, % at 3.39 µM; recombinant pPAFAH, FP-rhodamine probe fluorescence polarization;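 active means inhibition above the mean inhibition across the screen plus 3 SD, cut at about 25% in these data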;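 further: inhibitors block binding of the rhodamine activity-based probe so polarization drops; 0% = enzyme with DMSO and 100% = wells lacking pPAFAH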
PAFAH1B3 inh = PAFAH1B3 enzyme inhibitors, primary screen, biochemical, fluorescence polarization, human; Platelet-activating factor acetylhydrolase IB subunit alpha1 (Homo sapiens), Q15102; recombinant PAFAH1B3, FP-rhodamine probe; inhibition, % at 3.39 µM; 340,000 tested, 0.28% active;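 active means inhibition above the screen-wide average of all tested compounds plus 3 SD, cut at about 25% in these data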;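 further: 0% = enzyme with DMSO only and 100% = wells lacking PAFAH1B3 protein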
Target sequence (Q15102 whole entry, looked up): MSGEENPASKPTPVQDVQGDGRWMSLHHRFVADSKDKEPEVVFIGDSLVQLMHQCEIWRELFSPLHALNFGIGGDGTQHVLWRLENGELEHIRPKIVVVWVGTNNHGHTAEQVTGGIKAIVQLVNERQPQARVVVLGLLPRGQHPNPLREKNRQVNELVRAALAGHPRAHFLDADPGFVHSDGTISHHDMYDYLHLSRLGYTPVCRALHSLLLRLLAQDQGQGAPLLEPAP
Active calls of the source: *; / = no result shown. This is a sample that favours compounds with a hit; in the whole collection about 3.1% have one here.

SMILES	PAFAH2 inh	PAFAH1B2 FP inh	Apaf1 inhib	pPAFAH FP inh	PAFAH1B3 inh
O=Cc1ccc(C(=O)OCC(=O)Nc2ccc(F)cc2F)cc1	47*	2	-1	8	3
Cc1ccc(NC(=O)c2ccc(=O)[nH]c2)cc1S(=O)(=O)N1CCCCCC1	7	-1	4	0	10
Cc1cc(C)c(NC(=O)CN2CCN(c3ccccn3)CC2)c(C)c1	2	5	-5	4	5
CCOC(=O)c1ccc(S(=O)(=O)N2CCN(c3ccccn3)CC2)cc1	-3	-1	10	8	3
CC(Sc1nc2ccccc2c(=O)n1CC1CCCO1)C(=O)Nc1ccc(S(N)(=O)=O)cc1 (configuration not stated)	-1	0	4	1	0
NS(=O)(=O)c1ccc(CCNC(=O)CCNS(=O)(=O)c2ccccc2C(F)(F)F)cc1	-2	2	-5	2	-4
N/C(=N/OC(=O)c1ccccc1Cl)c1ncc([N+](=O)[O-])s1	18	26*	18	13	11
Nc1ccc(O)cc1	/	/	/	38*	/
Cc1ccc(C2(C)NC(=O)N(CC(=O)Nc3ccc4[nH]c(=O)[nH]c4c3)C2=O)cc1 (configuration not stated)	-5	13	-58	7	3
O=C1CC(c2ccccc2)=NN1c1nc(-c2ccccc2)cs1	66*	8	15	28*	18
Cc1cc(N)ccc1-n1c(C)ccc1C	9	6	10	33*	24
COC(=O)c1cc(NCc2c(F)cccc2Cl)ccc1N1CCOCC1	3	-2	7	30*	6
COC(=O)/C=C/CC(C)OS(N)(=O)=O (configuration not stated)	9	4	6	1	1
N=C(N)c1ccc(N=Nc2c(O)ccc3c2[nH]c2ccccc23)cc1	10	31*	/	/	9
COC(=O)C1=C(C)N(Cc2ccccc2)C(=NCC2CC2)N[C@H]1c1ccccc1	-2	-2	38	6	4
O=C(O)CCCC(=O)Nc1ccc(Br)cc1C(=O)O	-5	27*	14	-3	8
C=CCn1cccc(C(=O)Nc2ccc(C)c(C)c2)c1=O	12	7	11	2	8
CC(=O)Nc1ccc(NC(=O)CCn2c(=O)oc3ccccc32)cc1	10	12	-9	26*	-1
CC1CCN(S(=O)(=O)c2cccc(C(=O)NCc3ccco3)c2)CC1	6	25*	-5	3	3
COc1ccc(NC(=O)CCl)cn1	/	/	67*	7	/
COC(=O)c1sc(-c2ccccc2)cc1NC(=O)c1cc(OC)cc(OC)c1	-4	0	-5	3	4
COC(=O)[C@@]1(C)[C@H]2C(=O)N(C)C(=O)[C@H]2[C@H]2CN=C(SCc3ccc(C#N)cc3)N21	-4	12	4	9	6
CCOc1ccccc1N1CC(O)=C(c2nc3ccccc3s2)C1=N	14	1	16	33*	0
Cn1c(=O)c2c(nc(N3CCOCC3)n2CC(=O)C23CC4CC(CC(C4)C2)C3)n(C)c1=O	-5	27*	-2	3	11
Cc1cc(C)cc(NC(=O)Nc2ccc(-n3ccc(C(F)(F)F)n3)cc2)c1	2	49*	-15	-24	7
SMILES	PAFAH2 inh	PAFAH1B2 FP inh	Apaf1 inhib	pPAFAH FP inh	PAFAH1B3 inh
O=C1c2cccc3c([N+](=O)[O-])ccc(c23)C(=O)N1c1nccs1	10	14	12	1	33*
CC(=O)Nc1ccc(C(=O)OCc2ccc(Cl)cc2)cc1	31*	23	-1	-1	2
O=C1CC(c2cccc(Cl)c2)c2cc3c(cc2N1)CCC3 (configuration not stated)	7	-1	11	28*	1
Cc1ccc2c(CC(=O)NCc3ccc4c(c3)OCO4)coc2c1	6	15	16	-3	-3
CCN(CC)C(=O)Cn1cc(S(=O)(=O)CC(=O)Nc2ccc(C(N)=O)cc2)c2ccccc21	-2	1	5	1	5
CCc1cccc(NS(=O)(=O)c2ccc3c(c2)N(C)CCO3)c1	7	5	6	30*	2
O=C(COC(=O)c1ccc(Cl)c(S(=O)(=O)N2CCCCC2)c1)NCCc1ccccc1	9	6	10	/	13
CCN(C(=O)COC(=O)c1c(NC(C)=O)sc(C)c1C)c1c(N)n(Cc2ccccc2)c(=O)[nH]c1=O	-4	1	/	/	-9
Cc1ccc(NC(=O)CSCC(=O)N2CCCc3ccccc32)cc1	2	4	9	2	11
Clc1cccc(Cl)c1COc1ccncc1	-5	1	0	1	6
CCN(C1CCCCC1)S(=O)(=O)c1ccc(S(=O)(=O)NCCc2ccncc2)cc1	7	25*	-4	10	11
O=C(O)c1cc(NC(=S)NC(=O)C(c2ccccc2)c2ccccc2)ccc1Cl	4	32*	-3	-3	3
O=C(COC(=O)COc1ccc(Cl)cc1)NCCCc1ccccc1	5	29*	7	14	0
COc1ccc(/C=C/C(=O)N2CCN(S(=O)(=O)c3ccccc3Br)CC2)cc1OC	8	-1	8	3	6
O=C1/C(=C\c2ccco2)SC(=S)N1C1CCS(=O)(=O)C1 (configuration not stated)	/	/	7	23	/
Cc1ccc(C)c(N(CC(=O)NC2CCCC2)S(=O)(=O)c2ccccc2)c1	4	11	8	-8	6
Cc1ccc(C2(c3ccccc3)NC(=O)N(CC(=O)NC3CCCCC3)C2=O)cc1C (configuration not stated)	5	0	16	/	7
